What is called inhibition is the percentage by which the read-out fell short of the control.

The structures appear in SMILES notation.

The record followed here is ChEMBL document CHEMBL1149782, “Synthesis and antifungal activity of some new 3-hydroxy-2-(1-phenyl-3-aryl-4-pyrazolyl) chromones” (2008).

Common to all, as to type: functional
The test system of assay [1] is Fusarium oxysporum. Description: Antifungal activity against Fusarium oxysporum at 500 ppm after 96 hrs. The method, boiled down: (§1)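 Poisoned-food assay on potato dextrose agar (200 g potato per litre, boiled and filtered) with compound mixed into sterilized medium at final 100, 500 or 1000 ppm. Plates were centre-inoculated with mycelial discs from 7-day PDA cultures and incubated at 28 ± 1 °C. Colony diameter was measured at two right angles after 96 h. Inhibition = (C − T) × 100/C against compound-free control, mean of three replicates ± SD, two-way ANOVA.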

For assay [2], the system named is Helminthosporium. Description: Antifungal activity against Helminthosporium species at 100 ppm after 96 hrs. The method, boiled down: as §1
The test system of assay [3] is Alternaria alternata. Description: Antifungal activity against Alternaria alternata at 100 ppm after 96 hrs. In short, it runs like this:
as §1

The test system of assay [4] is Alternaria alternata. Description: Antifungal activity against Alternaria alternata at 1000 ppm after 96 hrs. In short, it runs like this: as §1
The test system of assay [5] is Alternaria alternata. Description: Antifungal activity against Alternaria alternata at 500 ppm after 96 hrs. In short, it runs like this:
as §1

The subject of assay [6] is Fusarium oxysporum. Description: Antifungal activity against Fusarium oxysporum at 1000 ppm after 96 hrs. In short, it runs like this:
as §1

The subject of assay [7] is Fusarium oxysporum. The assay can be described thus: Antifungal activity against Fusarium oxysporum at 100 ppm after 96 hrs. In short, it runs like this:
as §1

In assay [8] the test system is Helminthosporium. The assay can be described thus: Antifungal activity against Helminthosporium species at 1000 ppm after 96 hrs. The method, boiled down: as §1
The subject of assay [9] is Helminthosporium. The assay can be described thus: Antifungal activity against Helminthosporium species at 500 ppm after 96 hrs. The method, boiled down: as §1

As for `Cc1ccc(-c2nn(-c3ccccc3)cc2-c2oc3ccccc3c(=O)c2O)cc1`, the values for the inhibition at 500 ppm in [1], in [5] and in assay [9] were 51.4%, 61.8% and 73.8%, respectively. The inhibition at 100 ppm is 73.8% in assay [2], 60% in assay [3] and 50% in assay [7]. The inhibition at 1000 ppm turned out to be 61.8% in assay [4], 55.7% in assay [6] and 76.1% in assay [8].

For the compound `COc1ccc(-c2nn(-c3ccccc3)cc2-c2oc3ccccc3c(=O)c2O)cc1`, the inhibition at 500 ppm in [1] is 55.3%; in assay [5] it was 75.4%; in assay [9], 59.7%. For the same compound, the inhibition at 100 ppm in assay [2] stood at 59.7%; in [3] it was 73.5%; in assay [7], 55.5%. Further, the inhibition at 1000 ppm in [4] stood at 77.3%; in assay [6] it was 64.2%; in assay [8] it was 77.6%.

In the case of `O=c1c(O)c(-c2cn(-c3ccccc3)nc2-c2ccc(Br)cc2)oc2ccccc12`, the values for the inhibition at 500 ppm in assay [1], in [5] and in assay [9] were 35.7%, 29% and 39.2%, respectively. In addition, the inhibition at 100 ppm in assay [2] was 39%; in [3], 25.4%; in [7], 34.2%. In addition, the inhibition at 1000 ppm is 34.5% in assay [4], 41.4% in assay [6] and 39.2% in [8].

As to `O=c1c(O)c(-c2cn(-c3ccccc3)nc2-c2ccc(Cl)cc2)oc2ccccc12`, the values for the inhibition at 500 ppm in [1], in assay [5] and in assay [9] were 0%, 38.2% and 1.19%, respectively. Besides, the inhibition at 100 ppm in assay [2], in assay [3] and in assay [7] was 0% throughout. Further, the inhibition at 1000 ppm worked out at 38.2% in assay [4], 0% in [6] and 21.4% in assay [8].

As to `O=c1c(O)c(-c2cn(-c3ccccc3)nc2-c2ccccc2)oc2ccccc12`, the inhibition at 500 ppm in [1] was 39.2%; in assay [5], 41.5%; in [9], 50.5%. The inhibition at 100 ppm in assay [2] stood at 31%; in assay [3], 15%; in [7], 33.9%. The results for the inhibition at 1000 ppm in assay [4], in [6] and in assay [8] were 52.8%, 51.7% and 71.2%, respectively.

Turning to `C[C@@H]1C[C@@H]([C@H](O)CC2CC(=O)NC(=O)C2)C(=O)[C@@H](C)C1` [CYCLOHEXIMIDE], the inhibition at 500 ppm in assay [1] is 43.4%; in assay [5] it was 45.5%; in assay [9], 41.5%. In addition, the inhibition at 100 ppm was 38.5% in assay [2], 40.2% in assay [3] and 39.2% in [7]. Besides, the inhibition at 1000 ppm in [4] worked out at 50.6%; in assay [6], 50.2%; in assay [8], 50%.

For `O=c1c(O)c(-c2cn(-c3ccccc3)nc2-c2ccc([N+](=O)[O-])cc2)oc2ccccc12`, the inhibition at 500 ppm in assay [1] came out at 11.4%; in assay [5], 16.1%; in assay [9] it was 1.31%. The inhibition at 100 ppm in assay [2] amounted to 1.31%; in assay [3] it was 0%; in assay [7], 8.57%. Besides, the inhibition at 1000 ppm in assay [4] is 16.1%; in assay [6], 14.2%; in assay [8] it was 14.4%.

Turning to `O=c1c(O)c(-c2cn(-c3ccccc3)nc2-c2ccc(F)cc2)oc2ccccc12`, the inhibition at 500 ppm is 8.9% in assay [1], 43.3% in assay [5] and 28.7% in assay [9]. Also, the figures for the inhibition at 100 ppm in assay [2], in [3] and in assay [7] were 12.3%, 30.1% and 8.9%, respectively. Further, the results for the inhibition at 1000 ppm in [4], in assay [6] and in assay [8] were 50.9%, 16% and 58.6%, respectively.
